# According to ChEMBL document CHEMBL1681770, “CD22-antagonists with nanomolar potency: the synergistic effect of hydrophobic groups at C-2 and C-9 of sialic acid scaffold” (Bioorg Med Chem, 2011):
# Columns and labels:
# [1] = species on record: Homo sapiens; test: Selectivity ratio of IC50 for human MAG to IC50 for human CD22
# [2] = target: T1, B-cell receptor CD22 (Homo sapiens, UniProt P20273); test: Antagonist activity at human CD22 after 1 hr by competitive ELISA; type: functional
# T1 sequence (P20273 whole entry): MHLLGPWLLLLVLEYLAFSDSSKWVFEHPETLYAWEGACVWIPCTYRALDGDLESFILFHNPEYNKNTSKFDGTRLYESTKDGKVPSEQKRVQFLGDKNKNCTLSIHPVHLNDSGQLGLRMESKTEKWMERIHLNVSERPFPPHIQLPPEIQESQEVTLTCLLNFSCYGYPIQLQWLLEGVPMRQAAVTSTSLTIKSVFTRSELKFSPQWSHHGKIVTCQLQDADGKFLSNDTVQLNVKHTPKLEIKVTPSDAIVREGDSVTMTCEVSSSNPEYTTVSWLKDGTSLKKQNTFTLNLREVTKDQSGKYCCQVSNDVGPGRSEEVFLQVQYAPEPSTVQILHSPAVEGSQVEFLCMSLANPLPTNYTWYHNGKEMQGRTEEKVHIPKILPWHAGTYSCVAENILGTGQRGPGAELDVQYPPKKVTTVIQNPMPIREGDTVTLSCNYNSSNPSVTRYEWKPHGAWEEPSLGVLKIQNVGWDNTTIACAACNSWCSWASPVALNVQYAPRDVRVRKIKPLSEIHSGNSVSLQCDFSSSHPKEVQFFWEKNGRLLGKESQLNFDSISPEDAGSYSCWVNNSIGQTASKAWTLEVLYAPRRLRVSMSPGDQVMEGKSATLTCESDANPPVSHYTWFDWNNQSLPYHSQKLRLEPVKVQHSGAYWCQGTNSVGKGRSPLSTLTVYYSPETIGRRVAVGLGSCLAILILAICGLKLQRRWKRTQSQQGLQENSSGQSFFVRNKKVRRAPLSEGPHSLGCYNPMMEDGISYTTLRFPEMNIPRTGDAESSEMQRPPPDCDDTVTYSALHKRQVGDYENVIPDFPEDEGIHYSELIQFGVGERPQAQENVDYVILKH
# Summary of the method: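 Neutravidin-precoated plates (1 μg/well, overnight, 4°C) were blocked with 0.5% BSA in HBSS for 30 min at 37°C. Biotinylated Siaα2-6LacNAc-PAA (0.625 μg/mL) was bound 1 h at RT. Inhibitor and precomplexed hCD22-Fc/goat anti-human IgG F(ab')2 were added and bound 30 min at 37°C. After HBSS washes: TMB, H2SO4 stop, OD450. Triplicates, mean ± SD.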
# [3] = target: B-cell receptor CD22 (Homo sapiens) (UniProt P20273); test: Ratio of IC50 for 9-(4'-hydroxy-4-biphenyl)acetamido-9-deoxy-Neu5Gca2-6GalOMP to IC50 for compound at human CD22
# Summary of the method: (§1)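 Relative inhibitory potency (rIP) = IC50 of the 9-biphenylacetamido Neu5Gcα2-6GalOMP reference divided by IC50 of the test sialoside, each IC50 taken from the competition ELISA for the respective CD22 species. Values above 1.0 mean tighter binding than the reference.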
# [4] = target: T2, B-cell receptor CD22 (Mus musculus, UniProt P35329); test: Antagonist activity at mouse CD22 after 1 hr by competitive ELISA; type: functional
# T2 sequence (P35329 whole entry): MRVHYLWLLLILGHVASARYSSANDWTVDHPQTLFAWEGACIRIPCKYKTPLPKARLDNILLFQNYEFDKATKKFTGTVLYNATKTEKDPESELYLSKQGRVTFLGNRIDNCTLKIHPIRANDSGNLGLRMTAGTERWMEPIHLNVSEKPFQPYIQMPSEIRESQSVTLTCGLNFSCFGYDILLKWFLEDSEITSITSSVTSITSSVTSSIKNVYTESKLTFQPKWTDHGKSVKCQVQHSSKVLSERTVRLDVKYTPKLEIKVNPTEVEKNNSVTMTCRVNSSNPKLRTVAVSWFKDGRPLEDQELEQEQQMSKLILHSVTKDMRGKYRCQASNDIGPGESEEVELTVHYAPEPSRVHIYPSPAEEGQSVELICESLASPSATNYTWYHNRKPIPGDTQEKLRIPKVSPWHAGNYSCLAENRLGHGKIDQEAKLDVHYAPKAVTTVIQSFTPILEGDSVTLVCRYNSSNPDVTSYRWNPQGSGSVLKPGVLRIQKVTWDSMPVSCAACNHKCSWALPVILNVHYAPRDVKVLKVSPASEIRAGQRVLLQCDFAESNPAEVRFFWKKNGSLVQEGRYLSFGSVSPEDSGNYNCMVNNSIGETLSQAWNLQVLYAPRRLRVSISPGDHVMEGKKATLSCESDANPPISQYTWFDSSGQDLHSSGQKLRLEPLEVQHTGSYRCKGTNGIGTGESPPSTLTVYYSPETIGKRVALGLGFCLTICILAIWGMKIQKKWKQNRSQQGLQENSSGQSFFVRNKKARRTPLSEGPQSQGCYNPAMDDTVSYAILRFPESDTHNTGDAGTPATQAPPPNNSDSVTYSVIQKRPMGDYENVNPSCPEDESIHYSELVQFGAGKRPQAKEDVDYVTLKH
# Summary of the method: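 Competition ELISA. Wells coated overnight with streptavidin (40 μg/mL in 50 mM NaHCO3, pH 8.5), then loaded 1 h with biotinylated sialoside probe (4 μg/mL in PBS) and blocked 3 h with 0.5% BSA/PBS. Graded inhibitor concentrations were incubated 1 h with 0.5 μg CD22Fc. After PBS/0.05% Tween 20 washes, bound Fc was detected with alkaline phosphatase anti-human IgG Fc. Triplicates, mean ± SD.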
# [5] = target: T3, Myelin-associated glycoprotein (Homo sapiens, UniProt P20916); test: Inhibition of human MAG after 30 min by competitive ELISA
# T3 sequence (P20916 whole entry): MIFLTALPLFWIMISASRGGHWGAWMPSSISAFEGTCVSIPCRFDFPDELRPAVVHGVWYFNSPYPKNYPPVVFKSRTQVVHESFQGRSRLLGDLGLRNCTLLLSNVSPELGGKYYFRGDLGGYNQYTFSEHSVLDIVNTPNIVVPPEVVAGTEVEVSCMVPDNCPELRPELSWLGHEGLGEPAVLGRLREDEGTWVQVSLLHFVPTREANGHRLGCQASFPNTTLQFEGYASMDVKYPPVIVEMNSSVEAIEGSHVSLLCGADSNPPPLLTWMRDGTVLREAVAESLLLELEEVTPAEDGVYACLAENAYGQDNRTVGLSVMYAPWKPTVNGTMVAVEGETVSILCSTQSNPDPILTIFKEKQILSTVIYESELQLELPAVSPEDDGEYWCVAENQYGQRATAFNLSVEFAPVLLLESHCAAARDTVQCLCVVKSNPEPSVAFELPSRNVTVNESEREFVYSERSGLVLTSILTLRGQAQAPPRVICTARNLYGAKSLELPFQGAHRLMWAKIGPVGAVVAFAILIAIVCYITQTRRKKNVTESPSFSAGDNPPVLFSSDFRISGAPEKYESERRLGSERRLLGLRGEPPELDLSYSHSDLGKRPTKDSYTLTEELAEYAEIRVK
# [6] = target: T4, B-cell receptor CD22 (Mus musculus) (UniProt P35329); test: Ratio of IC50 for 9-(4'-hydroxy-4-biphenyl)acetamido-9-deoxy-Neu5Gca2-6GalOMP to IC50 for compound at mouse CD22; summary of the method: as §1
# T4 sequence (whole entry): T2 sequence (P35329 whole entry)
# [7] = target: T3, Myelin-associated glycoprotein; test: Inhibition of human MAG after 1 hr by competitive ELISA; details: in the assay text read “after 30 min” for “after 1 hr”
# Summary of the method: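 Neutravidin plates as for hCD22, with biotinylated Siaα2-3LacNAc-PAA (0.33 μM) bound 1 h at RT. MAG-Fc (~0.12 μg/ml) was pretreated with V. cholerae sialidase (0.4 mU/ml) 45 min, stopped with 1 mM EDTA, then complexed 45 min with goat anti-human IgG F(ab')2 (0.05 μg/mL) and HRP anti-goat F(ab')2 (0.0167 μg/mL). Complex was diluted 3:2, bound with inhibitor 30 min at 37°C, and read by TMB at OD450.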
SMILES,Ratio IC50 [1],IC50 [2],Ratio IC50 [3],IC50 [4],IC50 [5],Ratio IC50 [6],IC50 [7]
O=C(CO)N[C@H]1[C@H]([C@H](O)[C@H](O)CNCc2ccc(-c3ccc(O)cc3)cc2)O[C@@](OCc2ccc(-c3ccccc3)cc2)(C(=O)O)C[C@@H]1O,7.4,1.12 µM,0.5,23.3 µM,16.6 µM,0.3,–
O=C(CO)N[C@H]1[C@H]([C@H](O)[C@H](O)CNCc2ccc(-c3ccc(O)cc3)cc2)O[C@@](OCc2ccccc2)(C(=O)O)C[C@@H]1O,3.4,0.82 µM,0.6,5.03 µM,–,1.2,9.27 µM
COc1ccc(O[C@@H]2O[C@H](CO[C@]3(C(=O)O)C[C@H](O)[C@@H](NC(=O)CO)[C@H]([C@H](O)[C@H](O)CNCc4ccc(-c5ccc(O)cc5)cc4)O3)[C@H](O)[C@H](O)[C@H]2O)cc1,11.4,0.53 µM,1,6.43 µM,–,1,37.4 µM
O=C(Cc1ccc(-c2ccc(F)cc2)cc1)NC[C@@H](O)[C@@H](O)[C@@H]1O[C@@](OCc2ccccc2)(C(=O)O)C[C@H](O)[C@H]1NC(=O)CO,–,–,–,5 µM,–,0.77,–

# Now those with a lower IC50 [4], led by results:
Ratio IC50 [1],IC50 [2],Ratio IC50 [3],IC50 [4],IC50 [5],Ratio IC50 [6],IC50 [7],SMILES
432,0.07 µM,12,0.19 µM,164 µM,20.2,–,O=C(Cc1ccc(-c2ccc(O)cc2)cc1)NC[C@@H](O)[C@@H](O)[C@@H]1O[C@@](OCc2ccc(-c3ccccc3)cc2)(C(=O)O)C[C@H](O)[C@H]1NC(=O)CO
41.5,–,–,3.84 µM,136 µM,–,–,COc1ccc(O[C@@H]2O[C@H](CO[C@]3(C(=O)O)C[C@H](O)[C@@H](NC(=O)CO)[C@H]([C@H](O)[C@H](O)CNC(=O)Cc4ccc(-c5ccc(O)cc5)cc4)O3)[C@H](O)[C@H](O)[C@H]2O)cc1
712,0.13 µM,7,0.1 µM,171 µM,38.4,–,O=C(Cc1ccc(-c2ccc(O)cc2)cc1)NC[C@@H](O)[C@@H](O)[C@@H]1O[C@@](OCc2ccccc2)(C(=O)O)C[C@H](O)[C@H]1NC(=O)CO
